# From BindingDB's records for doi:10.1021/jm970240y (Sanofi Recherche, 1997)
# Target: Integrin alpha-IIb/beta-3 (Homo sapiens, UniProt P08514+P05106)
# Experiment: In vitro inhibition of ADP-induced (2.5 uM) human platelet aggregation.
# Summary of the method: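 Human PRP from citrated blood (0.38% final) of unmedicated donors, spun 1000g 10 min; compound added in DMSO (0.01% final) 1 min before 2.5 μM ADP. Aggregation by Born method, measured as maximum curve height; percent inhibition calculated against vehicle-alone aggregation.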
# Chain of Integrin alpha-IIb/beta-3 (P05106 27-788 limits assumed): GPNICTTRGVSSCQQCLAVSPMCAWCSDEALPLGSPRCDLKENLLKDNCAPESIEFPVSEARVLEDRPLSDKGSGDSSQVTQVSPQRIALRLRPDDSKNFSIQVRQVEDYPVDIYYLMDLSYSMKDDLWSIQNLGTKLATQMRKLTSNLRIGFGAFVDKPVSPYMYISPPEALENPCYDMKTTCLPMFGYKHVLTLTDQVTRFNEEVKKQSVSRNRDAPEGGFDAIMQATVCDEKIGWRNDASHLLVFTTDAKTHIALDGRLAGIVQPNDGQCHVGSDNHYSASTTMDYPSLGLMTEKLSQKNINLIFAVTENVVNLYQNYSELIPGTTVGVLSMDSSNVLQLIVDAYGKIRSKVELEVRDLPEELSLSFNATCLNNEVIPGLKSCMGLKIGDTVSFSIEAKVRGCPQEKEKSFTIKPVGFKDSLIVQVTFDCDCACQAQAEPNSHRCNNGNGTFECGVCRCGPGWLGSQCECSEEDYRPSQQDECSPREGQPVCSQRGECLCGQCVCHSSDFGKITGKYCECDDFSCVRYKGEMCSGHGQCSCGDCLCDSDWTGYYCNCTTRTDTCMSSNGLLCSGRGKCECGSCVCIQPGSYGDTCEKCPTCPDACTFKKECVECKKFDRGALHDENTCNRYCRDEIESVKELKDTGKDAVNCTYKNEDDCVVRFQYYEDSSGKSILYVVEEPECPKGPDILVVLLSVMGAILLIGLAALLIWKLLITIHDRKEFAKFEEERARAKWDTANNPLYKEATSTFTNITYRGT
# Chain of Integrin alpha-IIb/beta-3 (P08514 32-887 limits assumed): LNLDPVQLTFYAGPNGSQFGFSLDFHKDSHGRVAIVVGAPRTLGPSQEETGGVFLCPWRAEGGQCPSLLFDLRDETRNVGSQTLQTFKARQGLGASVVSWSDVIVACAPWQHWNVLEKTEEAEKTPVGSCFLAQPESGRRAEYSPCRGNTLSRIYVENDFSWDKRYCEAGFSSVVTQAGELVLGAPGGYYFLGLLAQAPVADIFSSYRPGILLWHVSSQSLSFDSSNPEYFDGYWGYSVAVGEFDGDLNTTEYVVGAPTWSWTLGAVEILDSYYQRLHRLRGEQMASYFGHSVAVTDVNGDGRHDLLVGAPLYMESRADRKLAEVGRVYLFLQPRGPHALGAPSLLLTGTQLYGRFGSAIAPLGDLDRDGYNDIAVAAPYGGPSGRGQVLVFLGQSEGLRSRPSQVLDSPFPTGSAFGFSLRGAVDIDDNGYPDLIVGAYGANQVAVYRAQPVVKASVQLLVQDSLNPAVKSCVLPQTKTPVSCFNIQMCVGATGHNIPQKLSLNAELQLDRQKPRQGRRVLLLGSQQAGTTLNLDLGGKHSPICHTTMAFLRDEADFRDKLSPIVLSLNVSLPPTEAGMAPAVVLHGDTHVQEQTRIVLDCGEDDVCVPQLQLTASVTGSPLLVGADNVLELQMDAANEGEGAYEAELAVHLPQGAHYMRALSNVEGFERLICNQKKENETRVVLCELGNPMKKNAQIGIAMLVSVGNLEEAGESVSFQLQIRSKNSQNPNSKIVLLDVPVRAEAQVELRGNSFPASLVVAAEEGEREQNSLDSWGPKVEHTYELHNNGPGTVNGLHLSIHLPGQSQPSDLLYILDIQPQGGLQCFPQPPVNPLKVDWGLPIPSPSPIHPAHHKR
# Chain of Integrin alpha-IIb/beta-3 (P08514 891-1039 limits assumed): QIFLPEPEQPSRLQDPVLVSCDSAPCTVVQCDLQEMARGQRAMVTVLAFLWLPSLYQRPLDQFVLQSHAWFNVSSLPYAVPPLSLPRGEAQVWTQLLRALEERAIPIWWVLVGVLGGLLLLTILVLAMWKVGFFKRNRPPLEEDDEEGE
row,IC50,SMILES
1,250 nM,CC(C(=O)O)N1CCC(Nc2nc(-c3ccc(C(=N)N)cc3)cs2)CC1 (configuration not stated) [2-{4-[4-(4-carbamimidoyl-phenyl)-thiazol-2-ylamino]-piperidin-1-yl}-propionic acid]
2,6000 nM,N=C(N)c1ccc(-c2csc(NC3CCN(C(C(=O)O)c4ccccc4Cl)CC3)n2)cc1 (configuration not stated) [4-[4-(4-carbamimidoyl-phenyl)-thiazol-2-ylamino]-piperidin-1-yl}-(2-chloro-phenyl)-acetic acid]
3,42 nM,N=C(N)c1ccc(-c2csc(NC3CCN(CC(=O)O)CC3)n2)cc1 [{4-[4-(4-Carbamimidoyl-phenyl)-thiazol-2-ylamino]-piperidin-1-yl}-acetic acid]
4,65 nM,N=C(N)c1ccc(-c2csc(NC3CCN(C(C(=O)O)c4ccccc4)CC3)n2)cc1 (configuration not stated) [{4-[4-(4-Carbamimidoyl-phenyl)-thiazol-2-ylamino]-piperidin-1-yl}-phenyl-acetic acid]

# The remaining lines, values behind:
row,SMILES,IC50
1,CC(C)(C(=O)O)N1CCC(Nc2nc(-c3ccc(C(=N)N)cc3)cs2)CC1 [2-{4-[4-(4-Carbamimidoyl-phenyl)-thiazol-2-ylamino]-piperidin-1-yl}-2-methyl-propionic acid],> 10000 nM
2,COC(=O)CC(C(=O)O)N1CCC(Nc2nc(-c3ccc(C(=N)N)cc3)cs2)CC1 (configuration not stated) [2-{4-[4-(4-Carbamimidoyl-phenyl)-thiazol-2-ylamino]-piperidin-1-yl}-succinic acid 4-methyl ester],85 nM
3,N=C(N)c1ccc(-c2csc(N(CCC(=O)O)C3CCN(CC(=O)O)CC3)n2)cc1 [3-[[4-(4-Carbamimidoyl-phenyl)-thiazol-2-yl]-(1-carboxymethyl-piperidin-4-yl)-amino]-propionic acid],46 nM
4,N=C(N)c1ccc(-c2csc(NC3CCN(CCC(=O)O)CC3)n2)cc1 [3-{4-[4-(4-carbamimidoyl-phenyl)-thiazol-2-ylamino]-piperidin-1-yl}-propionic acid],1800 nM
5,N=C(N)c1ccc(-c2csc(N(CCCC(=O)O)C3CCN(CC(=O)O)CC3)n2)cc1 [4-[[4-(4-Carbamimidoyl-phenyl)-thiazol-2-yl]-(1-carboxymethyl-piperidin-4-yl)-amino]-butyric acid],96 nM
6,N=C(N)c1ccc(-c2csc(N(Cc3ccccc3)C3CCN(CC(=O)O)CC3)n2)cc1 [(4-{Benzyl-[4-(4-carbamimidoyl-phenyl)-thiazol-2-yl]-amino}-piperidin-1-yl)-acetic acid],230 nM
7,CN(c1nc(-c2ccc(C(=N)N)cc2)cs1)C1CCN(CC(=O)O)CC1 [(4-{[4-(4-carbamimidoyl-phenyl)-thiazol-2-yl]-methyl-amino}-piperidin-1-yl)-acetic acid],160 nM
8,N=C(N)c1ccc(-c2csc(N(CC(=O)O)C3CCN(CC(=O)O)CC3)n2)cc1 [[[4-(4-Carbamimidoyl-phenyl)-thiazol-2-yl]-(1-carboxymethyl-piperidin-4-yl)-amino]-acetic acid],170 nM
